Experimental data reported in ChEMBL document CHEMBL1127616, “Synthesis, structural characterization, and antitumor properties of a novel class of large-ring platinum(II) chelate complexes incorporating the cis-1,4-diaminocyclohexane ligand in a unique locked boat conformation” (J Med Chem, 1994).

What was measured:
Type in all cases: functional, organism-based
L1210 [1] = experiment: Tested for the ratio of treated and control against solid tumor murine L1210 leukemia 10 mg/kg per injection in experiment 2; T/C; details: Mus musculus
Procedure, shortened: (§1)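 Murine leukemia life span assay in CD2F1 (Balb/c × DBA/2F1) mice, 18–22 g, randomized, with IP tumor cell inoculation on day 0. Depending on the model, the inoculum was 1 × 10^4 cells with IP dosing on days 3, 7 and 11, or 1 × 10^6 cells with IP dosing on days 1, 5 and 9. Drug was given in 0.9% saline, mg/kg per injection, by average cage weight. Read-outs were median day of death and %T/C. Mice alive 60 days after treatment counted as cured and were excluded.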

L1210 [2] = experiment: Tested for median life span against solid tumor L1210 leukemia at 5.0 mg/kg per injection in experiment 2; details: Mus musculus
Procedure, shortened: (§2)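 CD2F1 mice weighing 18–22 g were inoculated IP with leukemia cells on day 0. Compounds in 0.9% saline were given IP in three injections, dosed by average cage weight, over a dose range from toxic to ineffective. Median life span was recorded, with cause of death assessed at necropsy and 60-day survivors counted as cured.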

L1210 [3] = experiment: Tested for median life span against solid tumor L1210 Pt-resistant leukemia at 4.0 mg/kg per injection in experiment 1; details: Mus musculus; procedure, shortened: as §2
L1210 [4] = experiment: Tested for median life span against solid tumor L1210 leukemia at 6.0 mg/kg per injection in experiment 1; details: Mus musculus; procedure, shortened: as §2
Mus musculus [5] = experiment: Tested for median life span against solid tumor P388 Pt-resistant leukemia at 10 mg/kg per injection; procedure, shortened: as §2
Mus musculus [6] = experiment: Tested for median life span against solid tumor P388 leukemia at 10 mg/kg per injection; procedure, shortened: as §1
L1210 [7] = experiment: Tested for the ratio of number of survivors / total number after 60 days at the dose of 10 mg/kg per injection against murine L1210 Pt-resistant leukemia in experiment 2; details: Mus musculus
Procedure, shortened: (§3)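 CD2F1 (Balb/c × DBA/2F1) mice, 18–22 g, randomized and inoculated IP with counted leukemia cells on day 0, then re-randomized. Three IP treatments, dissolved in 0.9% saline and dosed on average cage weight, with dose in mg/kg per injection across a full toxic-to-ineffective range. Median life span and %T/C were recorded. Survivors at 60 days were counted as cured and excluded from %T/C.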

L1210 [8] = experiment: Tested for the ratio of treated and control against solid tumor murine L1210 leukemia 4.0 mg/kg per injection in experiment 1; T/C; details: Mus musculus; procedure, shortened: as §1
Mus musculus [9] = experiment: Tested for in vivo weight change against murine P388 Pt-resistant leukemia at the dose of 10 mg/kg per injection
Procedure, shortened: (§4)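 Leukemia life-span assays used CD2F1 (Balb/c × DBA/2F1) mice weighing 18–22 g. Cells were inoculated IP on day 0, and compounds in 0.9% saline were given IP, dosed by average cage weight. Weight change is the difference in mean group weight between the last and first treatment days.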

L1210 [10] = experiment: Tested for the ratio of treated and control against solid tumor murine L1210 leukemia 6.0 mg/kg per injection in experiment 1; T/C; details: Mus musculus; procedure, shortened: as §1
L1210 [11] = experiment: Tested for in vivo weight change against murine L1210 leukemia at the dose of 10 mg/kg per injection in experiment 2; details: Mus musculus; procedure, shortened: as §4
Mus musculus [12] = experiment: Tested for the ratio of number of survivors / total number after 60 days at the dose of 10 mg/kg per injection against murine P388 Pt-resistant leukemia; procedure, shortened: as §3
L1210 [13] = experiment: Tested for median life span against solid tumor L1210 Pt-resistant leukemia at 5.0 mg/kg per injection in experiment 2; details: Mus musculus; procedure, shortened: as §2
L1210 [14] = experiment: Tested for the ratio of treated and control against solid tumor murine L1210 Pt-resistant leukemia 6.0 mg/kg per injection; T/C; details: Mus musculus; procedure, shortened: as §1
L1210 [15] = experiment: Tested for in vivo weight change against murine L1210 Pt-resistant leukemia at the dose of 6.0 mg/kg per injection; details: Mus musculus; procedure, shortened: as §4
Mus musculus [16] = experiment: Tested for the ratio of number of survivors / total number after 60 days at the dose of 5.0 mg/kg per injection against murine leukemia P388; procedure, shortened: as §3
L1210 [17] = experiment: Tested for the ratio of treated and control against solid tumor murine L1210 Pt-resistant leukemia 4.0 mg/kg per injection in experiment 1; T/C; details: Mus musculus; procedure, shortened: as §1
Mus musculus [18] = experiment: Tested for median life span against solid tumor P388 leukemia at 5.0 mg/kg per injection; T/C; procedure, shortened: as §1
Mus musculus [19] = experiment: Tested for in vivo weight change against murine B16 melanoma at the dose of 9.0 mg/kg per injection
Procedure, shortened: (§5)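 B6C3F1 (C57BL/6 × C3HF1) mice weighing 18–22 g received trocar tumor fragments SC on day 0. Compounds in 0.9% saline were given IP on a three-injection schedule, dosed by average cage weight. Weight change is the maximum treatment-related weight loss during the growth-delay assay.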

L1210 [20] = experiment: Tested for the ratio of number of survivors / total number after 60 days at the dose of 6.0 mg/kg per injection against murine leukemia L1210 experiment 1; details: Mus musculus; procedure, shortened: as §3
L1210 [21] = experiment: Tested for the ratio of treated and control against solid tumor murine L1210 Pt-resistant leukemia 1.6 mg/kg per injection in experiment 2; T/C; details: Mus musculus; procedure, shortened: as §1
L1210 [22] = experiment: Tested for median life span against solid tumor L1210 leukemia at 3.0 mg/kg per injection in experiment 1; details: Mus musculus; procedure, shortened: as §2
Mus musculus [23] = experiment: Tested for in vivo weight change against murine M5076 sarcoma at the dose of 4.0 mg/kg per injection; procedure, shortened: as §5
Mus musculus [24] = experiment: Tested for in vivo weight change against murine P388Pt-resistant leukemia at the dose of 2.3 mg/kg per injection; procedure, shortened: as §4
L1210 [25] = experiment: Tested for in vivo weight change against murine L1210 Pt-resistant leukemia at the dose of 1.6 mg/kg per injection in experiment 2; details: Mus musculus; procedure, shortened: as §4
L1210 [26] = experiment: Tested for the ratio of number of survivors / total number after 60 days at the dose of 1.5 mg/kg per injection against murine L1210 Pt-resistant leukemia in experiment 1; details: Mus musculus; procedure, shortened: as §3
L1210 [27] = experiment: Tested for in vivo weight change against murine L1210 leukemia at the dose of 1.6 mg/kg per injection in experiment 2; details: Mus musculus; procedure, shortened: as §4
L1210 [28] = experiment: Tested for in vivo weight change against murine L1210 Pt-resistant leukemia at the dose of 1.5 mg/kg per injection in experiment 1; details: Mus musculus; procedure, shortened: as §4
Mus musculus [29] = experiment: Tested for median life span against solid tumor P388 Pt-resistant leukemia at 2.3 mg/kg per injection; procedure, shortened: as §3
Mus musculus [30] = experiment: Tested for the ratio of treated and control against solid tumor murine P388 leukemia 3.7 mg/kg per injection in experiment 2; T/C; procedure, shortened: as §1
Mus musculus [31] = experiment: Tested for the ratio of number of survivors / total number after 60 days at the dose of 2.3 mg/kg per injection against murine leukemia P388 experiment 2; procedure, shortened: as §3
Mus musculus [32] = experiment: Tested for the ratio of number of survivors / total number after 60 days at the dose of 2.3 mg/kg per injection against murine P388 Pt-resistant leukemia; procedure, shortened: as §3
L1210 [33] = experiment: Tested for median life span against solid tumor L1210 leukemia at 2.5 mg/kg per injection in experiment 2; details: Mus musculus; procedure, shortened: as §2
L1210 [34] = experiment: Tested for the ratio of number of survivors / total number after 60 days at the dose of 1.6 mg/kg per injection against murine leukemia L1210 experiment 2; details: Mus musculus; procedure, shortened: as §3
L1210 [35] = experiment: Tested for median life span against solid tumor L1210 Pt-resistant leukemia at 1.5 mg/kg per injection in experiment 1; details: Mus musculus; procedure, shortened: as §2
Mus musculus [36] = experiment: Tested for the ratio of number of survivors / total number after 60 days at the dose of 3.7 mg/kg per injection against murine leukemia P388 experiment 2; procedure, shortened: as §3
M5076 = experiment: Tested for net cell kill tumor burden reduction during therapy at the dose 4.0 mg/kg in M5076 sarcoma; parameters: dose 4 mg/kg; details: Mus musculus

## CISPLATIN
L1210 [1]
  Ratio: 199%
L1210 [2]
  MLS: 16 days
L1210 [3]
  MLS: 11.1 days
L1210 [4]
  MLS: 18.5 days
Mus musculus [5]
  MLS: 18 days
Mus musculus [6]
  MLS: 9.5 days
L1210 [7]
  Survivors: 0
L1210 [8]
  Ratio: 184%
Mus musculus [9]
  Weight change: -5.9 g
L1210 [10]
  Ratio: 175%
L1210 [11]
  Weight change: -3.3 g
Mus musculus [12]
  Survivors: 0
L1210 [13]
  MLS: 11 days
L1210 [14]
  Ratio: 118%
L1210 [15]
  Weight change: -3.7 g
Mus musculus [16]
  Survivors: 0
L1210 [17]
  Ratio: 109%
Mus musculus [18]
  T/C: 261%
Mus musculus [19]
  Weight change: -4.5 g
L1210 [20]
  Survivors: 1

## [Pt(cis-1,4-dach)CL2]
L1210 [21]
  Ratio: 146%
L1210 [22]
  MLS: 21.5 days
Mus musculus [23]
  Weight change: -5.5 g
Mus musculus [24]
  Weight change: -0.1 g
L1210 [25]
  Weight change: 1.9 g
L1210 [26]
  60-day survivors: 0
L1210 [27]
  Weight change: 0.9 g
L1210 [28]
  Weight change: 1.9 g
Mus musculus [29]
  Survivors: 21 days
Mus musculus [30]
  T/C: 234%
Mus musculus [31]
  60-day survivors: 0
Mus musculus [32]
  60-day survivors: 0
L1210 [33]
  MLS: 22.5 days
L1210 [34]
  60-day survivors: 0
L1210 [35]
  MLS: 15.7 days
Mus musculus [36]
  Survivors: 0
M5076
  Log net cell kill: 0.6
